Reference: ChEMBL document CHEMBL1138178, “Identification of novel parasitic cysteine protease inhibitors by use of virtual screening. 2. The available chemical directory” (J Med Chem, 2006)
Where a SMILES comes first, the peptide text is derived from it. The star is where a group is joined. Cbz = O=C(OCc1ccccc1)*; OBn = c1ccc(CO*)cc1

What was measured:
Plasmodium falciparum [1] = assay: Antimalarial activity against Plasmodium falciparum W2; type: functional, organism-based
Method in brief: (§1)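 Sorbitol-synchronized chloroquine-resistant W2 P. falciparum at 1% parasitemia, 2% hematocrit, RPMI-1640 with 10% human serum, 3% O2/6% CO2/91% N2; compounds from DMSO (max 0.1%) for 48 h; fixed in 1% formaldehyde 48 h, stained with 1 nM YOYO-1 in 0.1% Triton X-100; parasitemia by flow cytometry; IC50 from percent control parasitemia versus concentration.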

Vero [2] = assay: Cytotoxicity against Vero cells up to 50 uM; type: functional, cell-based, Chlorocebus sabaeus
Method in brief: (§2)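 VERO monkey kidney fibroblast cells tested simultaneously with antileishmanial screen; cytotoxicity read by neutral red assay; IC50 computed from growth inhibition curve.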

Leishmania donovani = assay: Antileishmanial activity against Leishmania donovani promastigotes; type: functional, organism-based
Plasmodium falciparum [3] = assay: Antimalarial activity against Plasmodium falciparum W2 up to 20 uM; type: functional, organism-based; method in brief: as §1
Vero [4] = assay: Cytotoxicity against Vero cells; type: functional, cell-based; conditions: Chlorocebus sabaeus; method in brief: as §2
Falcipain 2 = target: T1, Falcipain 2 (Plasmodium falciparum, UniProt Q9N6S8); assay: Inhibition of falcipain2
T1 sequence (Q9N6S8 whole entry): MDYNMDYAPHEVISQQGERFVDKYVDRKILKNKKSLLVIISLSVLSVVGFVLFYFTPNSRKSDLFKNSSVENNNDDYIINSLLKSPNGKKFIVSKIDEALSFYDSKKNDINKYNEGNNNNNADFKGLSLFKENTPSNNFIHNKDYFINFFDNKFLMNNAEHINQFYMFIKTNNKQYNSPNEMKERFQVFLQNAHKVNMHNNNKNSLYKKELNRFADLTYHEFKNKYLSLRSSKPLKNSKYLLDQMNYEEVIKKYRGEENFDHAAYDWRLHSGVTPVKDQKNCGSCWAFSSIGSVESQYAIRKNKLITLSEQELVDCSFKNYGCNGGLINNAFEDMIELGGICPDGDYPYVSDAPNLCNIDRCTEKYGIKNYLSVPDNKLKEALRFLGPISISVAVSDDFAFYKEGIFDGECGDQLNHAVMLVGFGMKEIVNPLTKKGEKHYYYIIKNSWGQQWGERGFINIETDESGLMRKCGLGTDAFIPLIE

[5] = target: T2, Cysteine protease falcipain-3 (Plasmodium falciparum, UniProt Q9NBA7); assay: Inhibition of falcipain3
T2 sequence (Q9NBA7 whole entry): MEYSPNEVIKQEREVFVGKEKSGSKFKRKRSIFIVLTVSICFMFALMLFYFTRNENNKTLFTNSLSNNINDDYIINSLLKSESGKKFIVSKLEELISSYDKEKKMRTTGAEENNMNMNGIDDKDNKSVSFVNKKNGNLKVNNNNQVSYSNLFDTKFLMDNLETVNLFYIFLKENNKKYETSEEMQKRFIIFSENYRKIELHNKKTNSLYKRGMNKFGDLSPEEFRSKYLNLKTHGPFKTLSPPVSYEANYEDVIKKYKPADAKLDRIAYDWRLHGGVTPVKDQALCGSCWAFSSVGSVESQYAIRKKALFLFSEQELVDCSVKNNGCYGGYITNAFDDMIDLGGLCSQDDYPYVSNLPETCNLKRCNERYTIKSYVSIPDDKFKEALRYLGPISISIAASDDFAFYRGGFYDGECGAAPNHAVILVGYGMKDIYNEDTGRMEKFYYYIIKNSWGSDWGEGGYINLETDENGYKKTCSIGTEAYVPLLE

Cysteine protease = target: T3, Cysteine protease (Leishmania donovani, UniProt Q95WR6); assay: Inhibition of Leishmania donovani cysteine protease
T3 sequence (Q95WR6 whole entry): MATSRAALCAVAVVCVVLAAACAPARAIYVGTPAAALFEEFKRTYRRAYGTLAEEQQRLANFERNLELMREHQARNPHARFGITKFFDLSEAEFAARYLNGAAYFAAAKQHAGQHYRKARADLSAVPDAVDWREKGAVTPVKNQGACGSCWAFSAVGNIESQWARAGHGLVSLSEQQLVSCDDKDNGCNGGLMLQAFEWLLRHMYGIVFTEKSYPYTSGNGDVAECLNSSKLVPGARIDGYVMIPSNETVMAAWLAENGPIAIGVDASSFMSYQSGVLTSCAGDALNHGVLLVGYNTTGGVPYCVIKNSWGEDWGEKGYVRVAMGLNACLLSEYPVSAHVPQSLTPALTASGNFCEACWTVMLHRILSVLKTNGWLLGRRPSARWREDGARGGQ
Method in brief: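 Major cysteine protease purified from L. donovani promastigotes on Con A Sepharose; buffer 100 mM sodium acetate pH 5.5, 10 mM DTT, 0.1% Triton X-100, 1 mM EDTA; enzyme preincubated with compounds (DMSO stock) 10 min at 37 °C; Z-Phe-Arg-AMC at 10 µM final; 30 min at 37 °C; released AMC read fluorometrically.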

[6] = Leishmania donovani, read-out: IC50

Structure (SMILES)	IC50 (Plasmodium falciparum [1]) [µM]	IC50 (Falcipain 2) [µM]	IC50 [5] [µM]	further results
COc1ccc(-c2cncc(-c3cc(NCCCn4ccnc4)nc(C)n3)c2)cc1	2.8	–	–	–
CCOC(=O)C1CCN(S(=O)(=O)c2ccc(CNC(=O)c3ccccc3)s2)CC1	–	–	–	IC50 (Vero [2]): Non-toxic; IC50 (Leishmania donovani; [6]): 50.4 µM; IC50 (Plasmodium falciparum [3]): Not Active
c1ccc(-c2nc(NCCCn3ccnc3)cc(-c3ccncc3)n2)cc1	0.13	–	–	IC50 (Vero [2]): Non-toxic; IC90 (Leishmania donovani; Leishmania donovani): 98.2 µM; IC50 (Leishmania donovani; [6]): 50.5 µM
O=S(=O)(c1ccc(-c2ccc(S(=O)(=O)N3CCOCC3)s2)s1)N1CCOCC1	–	5.4	37.7	–
O=S(=O)(c1ccc2c(c1)C(=NO)c1cc(S(=O)(=O)N3CCOCC3)ccc1-2)N1CCOCC1	6	–	–	IC50 (Vero [2]): Non-toxic; IC90 (Leishmania donovani; Leishmania donovani): 81 µM; IC50 (Leishmania donovani; [6]): 52.7 µM
COC(=O)c1sccc1NC(=O)CSCc1ccc(Cl)cc1	–	–	–	IC50 (Vero [2]): Non-toxic; IC50 (Leishmania donovani; [6]): 45 µM; IC50 (Plasmodium falciparum [3]): Not Active
Cc1cccc(NC(=O)Cn2c(O)c(/N=N/C(=O)C(=O)NCc3ccccc3)c3ccccc32)c1	–	1.6	> 50	–
Cc1ccc(S(=O)(=O)N(C)C)cc1NS(=O)(=O)c1ccc(-c2ccon2)s1	–	2.9	> 50	–
Cn1c(O)c(/N=N/C(=O)CCCCC(=O)/N=N/c2c(O)n(C)c3ccccc23)c2ccccc21	–	6.5	> 50	–
O=C(CS(=O)(=O)c1ccc(Cl)cc1)NCCS(=O)(=O)c1ccccc1	–	–	–	IC50 (Cysteine protease): 24.9 µM
O=C(N[C@@H](COCc1ccccc1)C(=O)ON1C(=O)CCC1=O)OCc1ccccc1	–	–	–	IC50 (Cysteine protease): 23.5 µM
COc1ccc(-c2ccnc(SCC(=O)NCCSCc3ccco3)n2)cc1	–	–	–	IC50 (Vero [2]): Non-toxic; IC50 (Leishmania donovani; [6]): 79.4 µM; IC50 (Plasmodium falciparum [3]): Not Active
Brc1cncc(-c2cc(NCCCn3ccnc3)nc(-c3ccccc3)n2)c1	0.44	–	–	IC90 (Leishmania donovani; Leishmania donovani): 15.4 µM; IC50 (Leishmania donovani; [6]): 7.8 µM; IC50 (Vero [4]): 32.2 µM
Cc1nc(NCCCn2ccnc2)cc(-c2cncc(-c3ccc(F)cc3)c2)n1	2.6	–	–	IC90 (Leishmania donovani; Leishmania donovani): 85 µM; IC50 (Leishmania donovani; [6]): 41.2 µM; IC50 (Vero [4]): 41.2 µM
Cc1ccc(S(=O)(=O)NC(=O)NCC2CCN(S(=O)(=O)c3ccccc3)CC2)cc1	–	19	34	–
Cc1nc(C)nc(N(CCS(=O)(=O)c2ccccc2)CCS(=O)(=O)c2ccccc2)n1	–	13.2	> 50	–
O=S(=O)(NCCSCc1ccco1)c1cc(S(=O)(=O)c2ccccc2)cs1	–	–	–	IC50 (Vero [2]): Non-toxic; IC50 (Leishmania donovani; [6]): 54.1 µM; IC50 (Plasmodium falciparum [3]): Not Active
O=C(COCC(=O)N/N=C/CCc1ccccc1)N/N=C/CCc1ccccc1	3.9	–	–	IC50 (Vero [2]): Non-toxic; IC50 (Leishmania donovani): Not Active
O=C(CSc1nc2ccccc2o1)NCCSCc1ccco1	–	–	–	IC50 (Cysteine protease): 43 µM
COC(=O)c1sccc1NC(=O)CC(=O)Nc1ccsc1C(=O)OC	–	10.4	> 50	–
O=C(CNC(=O)OCc1ccccc1)N[C@@H](Cc1ccccc1)C(=O)OCc1ccccc1 (Cbz-Gly-Phe-OBn)	–	–	–	IC50 (Cysteine protease): 31.4 µM
C[C@@H]1[C@H](O)[C@@H](C)/C=C/C=C/C=C/C=C/C=C/C=C/C=C/[C@H](O[C@@H]2O[C@H](C)[C@@H](O)[C@H](N)[C@@H]2O)C[C@@H]2O[C@](O)(C[C@@H](O)C[C@@H](O)[C@H](O)CC[C@@H](O)C[C@@H](O)CC(=O)O[C@H]1C)C[C@H](O)[C@H]2C(=O)O [AMPHOTERICIN B]	–	–	–	IC90 (Leishmania donovani; Leishmania donovani): 0.3 µM; IC50 (Leishmania donovani; [6]): 0.04 µM
C[C@@H]1CC[C@H]2[C@@H](C)C(=O)O[C@@H]3O[C@@]4(C)CC[C@@H]1[C@]32OO4 [ARTEMISININ]	0.008	–	–	–
CC(C)C[C@H](NC(=O)[C@H]1O[C@@H]1C(=O)O)C(=O)NCCCCN=C(N)N [E-64]	–	–	0.075	–
CC(=O)N[C@@H](CC(C)C)C(=O)N[C@@H](CC(C)C)C(=O)N[C@H](C=O)CCCNC(=N)N [LEUPEPTIN]	–	–	–	IC50 (Cysteine protease): 0.01 µM
N=C(N)c1ccc(OCCCCCOc2ccc(C(=N)N)cc2)cc1 [PENTAMIDINE]	–	–	–	IC90 (Leishmania donovani; Leishmania donovani): 8.3 µM; IC50 (Leishmania donovani; [6]): 2.5 µM

Continued, in another order:

IC50 (Plasmodium falciparum [1]) [µM]	IC50 (Falcipain 2) [µM]	IC50 [5] [µM]	Structure (SMILES)	further results
20	–	–	Cn1c(CSc2ccnc3cc(Cl)ccc23)nnc1SCC(=O)N1CCOCC1	IC50 (Vero [2]): Non-toxic; IC50 (Leishmania donovani): Not Active
16.6	–	–	Cn1c(CSCC(=O)Nc2ccccc2)nnc1SCC(=O)Nc1cccc(Cl)c1	IC50 (Vero [2]): Non-toxic; IC50 (Leishmania donovani): Not Active
0.94	–	–	c1ccc(-c2nc(NCCCn3ccnc3)cc(-c3cccnc3)n2)cc1	IC90 (Leishmania donovani; Leishmania donovani): 56.1 µM; IC50 (Leishmania donovani; [6]): 12.6 µM; IC50 (Vero [4]): 40.7 µM
11.5	–	–	COc1ccc(-c2cncc(-c3cc(NCc4ccco4)nc(C)n3)c2)cc1	IC50 (Vero [2]): Non-toxic; IC50 (Leishmania donovani): Not Active
–	4.6	> 50	CCCc1cc(O)nc(SCC(=O)NCCSCc2ccco2)n1	–
–	10.8	38.5	O=C(Cn1nnc(-c2ccccc2)n1)NNC=NOCc1c(F)cccc1Cl	–
–	3.4	> 50	CCCS(=O)(=O)c1cscc1NC(=O)CSCCS(=O)(=O)c1ccc(Cl)cc1	–
–	50	> 50	N=C(CS(=O)(=O)Cc1ccc(F)cc1)NOC(=O)c1cccs1	–
–	15.3	18.8	O=C(CCSSCCC(=O)NCc1ccccc1)NCc1ccccc1	–
–	52.3	> 50	O=C(CSc1nnc(O)n1Cc1ccco1)c1ccc2c(c1)OCCO2	–
–	54.3	> 50	Cc1csc(Cn2nc(CC(=O)N/N=C/c3ccccc3)c3ccccc3c2=O)n1	–
–	14.3	49.2	COC(=O)c1ccsc1NC(=O)CN1CCN(S(=O)(=O)c2ccc(Cl)cc2)CC1	–
20	–	–	Cn1c(CSCC(=O)Nc2ccccc2)nnc1SCC(=O)Nc1ccccc1	IC50 (Vero [2]): Non-toxic; IC50 (Leishmania donovani): Not Active
–	1.4	11.4	O=S(=O)(NCc1ccco1)c1ccc2c(c1)Cc1cc(S(=O)(=O)NCc3ccco3)ccc1-2	–
20	–	–	CSc1cc(CSc2ccc(Cl)cc2)nc(-c2ccccn2)n1	IC50 (Vero [2]): Non-toxic; IC90 (Leishmania donovani; Leishmania donovani): 106 µM; IC50 (Leishmania donovani; [6]): 50 µM
–	47.8	56.6	O=S(=O)(Cc1ccc(Cl)cc1)Cc1nc(-c2ccsc2)no1	–
9.5	–	–	C[C@@H](C(=O)NCCS(=O)(=O)c1ccc(Br)cc1)S(=O)(=O)c1ccccc1	IC50 (Leishmania donovani): Not Active; IC50 (Vero [4]): 48.4 µM
> 2.5	–	–	O=C(CSCc1c(F)cccc1Cl)NCCSCc1ccco1	IC50 (Vero [2]): Non-toxic; IC50 (Leishmania donovani; [6]): 107 µM
20	–	–	O=C(NCc1ccncc1)c1ccc(-c2cnn(Cc3ccccc3)c2)nc1	–
9.5	13.8	31.2	CCOC(=O)c1c2cc(OCC(=O)NCc3ccco3)ccc2n2ccccc12	–
